Laboratory results taken from publication PMC3546530 (Cancer prevention research (Philadelphia, Pa.), 2012).
Where two headings read alike, the source gives them in different places.

Legend:
[1] = tested on: β-catenin in HCT 116 cells; experiment: β-Catenin levels; format: cell-based, human; details: HCT 116, 100 μmol/L
In short: (§1)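 Cells were lysed in ice-cold membrane lysis buffer (Triton X-100, MgCl2, KCl, DTT, HEPES, NaF, protease inhibitors) or in nuclear lysis buffer (HEPES, NaCl, EDTA, 25% glycerol). Nuclear lysates were kept at 4° C with vortexing every 5 min for 1 h, then centrifuged. Protein was measured by Lowry, separated by 12% SDS-PAGE and moved to nitrocellulose. Blots were blocked in 5% BSA/0.05% Tween 20, probed with primary antibody overnight at 4° C and HRP secondary for 1 h, and read by ECL.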

[2] = tested on: HT-29, SW480, and HCT 116 colon tumor cell lines; experiment: Growth assay; format: cell-based; details: Homo sapiens, 72 h, read-out: growth inhibition IC50
In short: (§2)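 Colon tumor cells were kept in RPMI-1640 with 5% FBS and 4 mmol/L glutamine at 37° C, 5% CO2. They were plated at 5,000 per well, left to adhere overnight, and exposed for 72 h to a 2-log range of test compound. Viability was measured as ATP content by CellTiter-Glo, relative to vehicle.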

purified ovine COX-1 = purified ovine COX-1 (Ovis aries, UniProt P05979); experiment: COX-1 colorimetric activity assay; format: biochemical
purified ovine COX-2 = purified ovine COX-2 (Ovis aries, UniProt P79208); experiment: COX-2 colorimetric activity assay; format: biochemical
[3] = tested on: LPS-stimulated U937 promonocytic cells; experiment: PGE2 production assay; format: cell-based, human
In short: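 U937 promonocytic cells were differentiated with 10 nmol/L PMA for 48 h, washed, and plated at 1.0 × 10^6 cells per well to adhere overnight. They were stimulated with 10 μg/mL LPS and treated with test compound for 24 h. PGE2 in supernatants was measured by HTRF competitive FRET between a PGE2–d2 conjugate and an anti-PGE2 antibody.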

[4] = tested on: HCT 116 colon tumor cells; experiment: Proliferation assay; format: cell-based; details: Homo sapiens, HCT-116, 24 h, read-out: inhibition of cell proliferation
In short: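 HCT 116 cells were seeded at 1.5 × 10^6 per 10-cm dish overnight, then serum-starved for 24 h. Test compound or vehicle (0.1% DMSO) was added in RPMI-1640 with 5% serum for 4 h, followed by 16 μmol/L EdU (final) for a further 18 h. EdU incorporation was read with Click-iT Alexa Fluor 488 by flow cytometry, ≥5,000 events, in triplicate.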

[5] = tested on: HCT 116 colon tumor cells; experiment: Apoptosis assay; format: cell-based, human; details: 24 hours, vehicle 3%
In short: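 HCT 116 cells were seeded at 1 × 10^6 per 10-cm dish and grown 48 h, then treated with test compound or vehicle for 24 h. Floating and attached cells were pooled, fixed in 10% neutral buffered formalin on ice for 15 min, and stained for DNA strand breaks by APO-BrdU TUNEL with AlexaFluor-488. TUNEL-positive cells were counted by flow cytometry, ≥5,000 events, in triplicate.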

[6] = tested on: total cGMP hydrolysis in HT-29 whole-cell lysates; experiment: cGMP PDE activity in tumor cell lysate; format: biochemical, human; details: read-out: total cGMP hydrolysis IC50; HT-29 whole-cell lysate
In short: (§3)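 HT-29 cells were lysed in PDE activity buffer (20 mmol/L Tris-acetate, 5 mmol/L Mg acetate, 1 mmol/L EGTA, 1.0% Triton X-100, 50 mmol/L NaF, protease inhibitors, pH 7.4). Lysate protein was titrated to the mid portion of the activity curve.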

[7] = tested on: total cAMP hydrolysis in HT-29 whole-cell lysates; experiment: cAMP PDE activity in tumor cell lysate; format: biochemical, human; details: read-out: total cAMP hydrolysis IC50; HT-29 whole-cell lysate
In short: as §3

PDE1A = PDE1A (Homo sapiens, UniProt P54750); experiment: Recombinant PDE isozyme assay; format: biochemical
In short: (§4)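 Purified recombinant human PDE isozymes were assayed by IMAP fluorescence polarization, in which binding of hydrolysed nucleotide to immobilised metal complexes raises polarization.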

PDE1B = PDE1B (Homo sapiens, UniProt Q01064); experiment: Recombinant PDE isozyme assay; format: biochemical
In short: as §4

PDE1C = PDE1C (Homo sapiens, UniProt Q14123); experiment: Recombinant PDE isozyme assay; format: biochemical
In short: as §4

PDE2A = PDE2A (Homo sapiens, UniProt O00408); experiment: Recombinant PDE isozyme assay; format: biochemical
PDE3A = PDE3A (Homo sapiens, UniProt Q14432); experiment: Recombinant PDE isozyme assay; format: biochemical
In short: as §4

PDE3B = PDE3B (Homo sapiens, UniProt Q13370); experiment: Recombinant PDE isozyme assay; format: biochemical
In short: as §4

PDE4B = PDE4B (Homo sapiens, UniProt Q07343); experiment: Recombinant PDE isozyme assay; format: biochemical
In short: as §4

[8] = target: PDE5A (purified recombinant PDE5) (Homo sapiens, UniProt O76074); experiment: Recombinant PDE isozyme assay; format: biochemical
In short: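 IMAP fluorescence polarization assay run on recombinant enzyme per kit instructions. Substrates: TAMRA-cGMP or fluorescein-cAMP, each at 50 nmol/L final. Hydrolysed cyclic nucleotide binds immobilized metal coordination complexes, raising polarization.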

PDE6C = PDE6C (Homo sapiens, UniProt P51160); experiment: Recombinant PDE isozyme assay; format: biochemical
In short: as §4

PDE7A = PDE7A (Homo sapiens, UniProt Q13946); experiment: Recombinant PDE isozyme assay; format: biochemical
In short: as §4

PDE8A = PDE8A (Homo sapiens, UniProt O60658); experiment: Recombinant PDE isozyme assay; format: biochemical
In short: as §4

PDE9A = PDE9A (Homo sapiens, UniProt O76083); experiment: Recombinant PDE isozyme assay; format: biochemical
In short: as §4

PDE11A = PDE11A (Homo sapiens, UniProt Q9HCR9); experiment: Recombinant PDE isozyme assay; format: biochemical
In short: as §4

[9] = tested on: HCT 116 colon tumor cells; experiment: Growth assay; format: cell-based; details: Homo sapiens, HCT-116, read-out: growth inhibition IC50
In short: as §2

HT-29 colon tumor cells = experiment: Growth assay; format: cell-based; details: Homo sapiens, HT-29, read-out: growth inhibition IC50
In short: as §2

[10] = tested on: normal fetal human colonocytes (FHC); experiment: Growth assay; format: cell-based
[11] = tested on: intracellular cGMP in HEK293 cells; experiment: Intracellular cGMP levels; format: cell-based, human; details: HEK293, 50 μmol/L SNP plus 1, 3, or 10 μmol/L compound
[12] = tested on: PKG (VASP phosphorylation) in HT-29 cells; experiment: PKG activation; format: cell-based, human; details: HT-29, 5 μmol/L; remained elevated for 5 hours
[13] = tested on: nuclear β-catenin in HT-29 cells; experiment: Nuclear β-catenin levels; format: cell-based, human
In short: as §1

survivin in HT-29 cells = experiment: Survivin expression; format: cell-based, human; details: 10 μmol/L, slightly longer duration than β-catenin decrease
In short: as §1

[14] = tested on: cleaved caspase-3 in HT-29 cells; experiment: Caspase-3 cleavage; format: cell-based, human; details: HT-29, 10 μmol/L
In short: as §1

[15] = tested on: β-catenin–mediated Tcf transcriptional activity in HCT 116 cells; experiment: TOP/FOP-flash Tcf luciferase reporter assay; format: cell-based, human; details: HCT 116, 24 hours
In short: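 HCT 116 cells in 24-well plates were cotransfected with 0.1 μg TOP-flash (wild-type Tcf sites) or FOP-flash (mutated sites, nonspecific control) plus 0.1 μg β-galactosidase vector. After 24 h treatment with test compound, luciferase activity was measured and normalised to β-galactosidase activity.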

tumor cell growth = details: cited from earlier work
PDE5 = details: cited from earlier work

Chain of PDE11A (Q9HCR9 whole entry): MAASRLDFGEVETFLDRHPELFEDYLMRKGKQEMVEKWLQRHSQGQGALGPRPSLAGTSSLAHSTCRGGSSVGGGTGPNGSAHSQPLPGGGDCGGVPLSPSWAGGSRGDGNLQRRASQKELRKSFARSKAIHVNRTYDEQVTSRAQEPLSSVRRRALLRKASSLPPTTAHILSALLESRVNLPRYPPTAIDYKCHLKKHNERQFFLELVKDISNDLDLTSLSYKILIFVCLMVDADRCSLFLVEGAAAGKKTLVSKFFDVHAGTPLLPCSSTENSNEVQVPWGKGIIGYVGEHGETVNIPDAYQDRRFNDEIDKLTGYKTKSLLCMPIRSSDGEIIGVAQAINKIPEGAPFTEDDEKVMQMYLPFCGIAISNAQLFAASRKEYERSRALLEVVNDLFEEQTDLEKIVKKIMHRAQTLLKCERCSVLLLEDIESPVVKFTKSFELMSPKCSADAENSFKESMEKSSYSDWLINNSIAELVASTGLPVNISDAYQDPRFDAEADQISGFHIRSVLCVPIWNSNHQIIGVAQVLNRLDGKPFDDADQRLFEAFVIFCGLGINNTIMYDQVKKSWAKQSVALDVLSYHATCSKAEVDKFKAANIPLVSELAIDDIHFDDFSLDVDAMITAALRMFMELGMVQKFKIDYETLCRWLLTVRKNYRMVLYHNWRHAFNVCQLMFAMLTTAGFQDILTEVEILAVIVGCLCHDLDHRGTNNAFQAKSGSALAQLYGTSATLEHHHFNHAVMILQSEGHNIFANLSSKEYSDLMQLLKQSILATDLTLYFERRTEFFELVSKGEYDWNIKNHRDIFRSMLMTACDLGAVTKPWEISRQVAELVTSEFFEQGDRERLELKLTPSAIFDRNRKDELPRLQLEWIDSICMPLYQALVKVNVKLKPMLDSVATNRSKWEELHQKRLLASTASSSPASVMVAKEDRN
Chain of PDE1C (Q14123 whole entry): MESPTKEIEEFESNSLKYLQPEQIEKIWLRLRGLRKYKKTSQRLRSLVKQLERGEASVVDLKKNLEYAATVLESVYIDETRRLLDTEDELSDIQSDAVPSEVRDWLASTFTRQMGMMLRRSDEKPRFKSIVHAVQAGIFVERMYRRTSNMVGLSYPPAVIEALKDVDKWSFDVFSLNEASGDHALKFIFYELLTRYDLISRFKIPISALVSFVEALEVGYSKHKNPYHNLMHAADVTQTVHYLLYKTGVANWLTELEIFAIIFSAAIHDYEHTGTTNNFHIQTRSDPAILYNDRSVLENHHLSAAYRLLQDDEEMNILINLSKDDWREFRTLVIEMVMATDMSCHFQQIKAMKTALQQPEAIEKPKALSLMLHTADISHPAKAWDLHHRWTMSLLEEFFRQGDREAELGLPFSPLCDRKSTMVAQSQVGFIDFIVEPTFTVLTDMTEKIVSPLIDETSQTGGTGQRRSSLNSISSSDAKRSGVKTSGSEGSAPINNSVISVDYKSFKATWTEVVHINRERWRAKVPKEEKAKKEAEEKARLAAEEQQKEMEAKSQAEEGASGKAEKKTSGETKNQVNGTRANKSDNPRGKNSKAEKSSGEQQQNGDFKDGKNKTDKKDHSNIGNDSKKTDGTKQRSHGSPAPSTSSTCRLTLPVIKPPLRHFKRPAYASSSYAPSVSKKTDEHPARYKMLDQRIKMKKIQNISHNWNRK
Chain of PDE3B (Q13370 whole entry): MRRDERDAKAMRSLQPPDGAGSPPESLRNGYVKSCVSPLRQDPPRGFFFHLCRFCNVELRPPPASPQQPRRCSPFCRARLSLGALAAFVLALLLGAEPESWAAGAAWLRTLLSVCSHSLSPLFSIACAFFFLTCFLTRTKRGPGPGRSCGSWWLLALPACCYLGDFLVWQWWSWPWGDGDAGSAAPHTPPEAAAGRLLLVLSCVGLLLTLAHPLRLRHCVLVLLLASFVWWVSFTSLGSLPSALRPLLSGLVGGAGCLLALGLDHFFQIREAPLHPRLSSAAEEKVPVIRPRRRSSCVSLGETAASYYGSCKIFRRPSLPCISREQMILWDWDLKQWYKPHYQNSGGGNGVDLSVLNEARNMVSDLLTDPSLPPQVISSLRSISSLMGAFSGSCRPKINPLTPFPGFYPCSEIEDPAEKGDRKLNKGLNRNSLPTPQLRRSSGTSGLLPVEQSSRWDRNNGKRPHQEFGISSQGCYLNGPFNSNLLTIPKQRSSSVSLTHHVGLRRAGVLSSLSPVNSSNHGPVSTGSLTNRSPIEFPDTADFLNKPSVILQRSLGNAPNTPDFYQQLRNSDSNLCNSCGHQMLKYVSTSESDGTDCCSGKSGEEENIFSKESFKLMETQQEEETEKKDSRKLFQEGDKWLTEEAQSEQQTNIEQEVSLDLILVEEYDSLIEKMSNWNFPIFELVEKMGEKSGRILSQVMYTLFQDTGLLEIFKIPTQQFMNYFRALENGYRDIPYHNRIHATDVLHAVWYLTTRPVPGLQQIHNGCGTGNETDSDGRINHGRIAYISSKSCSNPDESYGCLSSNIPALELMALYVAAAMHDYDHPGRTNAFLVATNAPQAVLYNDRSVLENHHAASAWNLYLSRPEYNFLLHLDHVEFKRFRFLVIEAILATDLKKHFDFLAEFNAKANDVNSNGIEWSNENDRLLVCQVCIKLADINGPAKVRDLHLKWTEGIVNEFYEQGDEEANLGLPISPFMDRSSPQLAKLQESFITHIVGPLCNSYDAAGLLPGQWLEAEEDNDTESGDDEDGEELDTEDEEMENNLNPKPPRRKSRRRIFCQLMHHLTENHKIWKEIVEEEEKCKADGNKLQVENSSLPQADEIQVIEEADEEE
Chain of PDE1B (Q01064 whole entry): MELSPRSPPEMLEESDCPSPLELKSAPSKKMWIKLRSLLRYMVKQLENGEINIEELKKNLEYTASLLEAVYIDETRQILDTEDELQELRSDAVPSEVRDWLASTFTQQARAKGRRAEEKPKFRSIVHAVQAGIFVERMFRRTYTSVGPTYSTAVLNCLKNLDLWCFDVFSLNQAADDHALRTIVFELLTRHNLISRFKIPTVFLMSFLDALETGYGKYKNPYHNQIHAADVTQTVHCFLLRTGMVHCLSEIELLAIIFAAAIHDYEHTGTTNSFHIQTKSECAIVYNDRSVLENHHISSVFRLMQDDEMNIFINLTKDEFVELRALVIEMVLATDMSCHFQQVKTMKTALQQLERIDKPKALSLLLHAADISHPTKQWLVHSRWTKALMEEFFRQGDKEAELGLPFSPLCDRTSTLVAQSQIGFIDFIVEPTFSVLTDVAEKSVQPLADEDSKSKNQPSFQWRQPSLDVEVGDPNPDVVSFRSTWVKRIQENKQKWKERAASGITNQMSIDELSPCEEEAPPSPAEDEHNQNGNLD
Chain of purified ovine COX-1 (P05979 25-600): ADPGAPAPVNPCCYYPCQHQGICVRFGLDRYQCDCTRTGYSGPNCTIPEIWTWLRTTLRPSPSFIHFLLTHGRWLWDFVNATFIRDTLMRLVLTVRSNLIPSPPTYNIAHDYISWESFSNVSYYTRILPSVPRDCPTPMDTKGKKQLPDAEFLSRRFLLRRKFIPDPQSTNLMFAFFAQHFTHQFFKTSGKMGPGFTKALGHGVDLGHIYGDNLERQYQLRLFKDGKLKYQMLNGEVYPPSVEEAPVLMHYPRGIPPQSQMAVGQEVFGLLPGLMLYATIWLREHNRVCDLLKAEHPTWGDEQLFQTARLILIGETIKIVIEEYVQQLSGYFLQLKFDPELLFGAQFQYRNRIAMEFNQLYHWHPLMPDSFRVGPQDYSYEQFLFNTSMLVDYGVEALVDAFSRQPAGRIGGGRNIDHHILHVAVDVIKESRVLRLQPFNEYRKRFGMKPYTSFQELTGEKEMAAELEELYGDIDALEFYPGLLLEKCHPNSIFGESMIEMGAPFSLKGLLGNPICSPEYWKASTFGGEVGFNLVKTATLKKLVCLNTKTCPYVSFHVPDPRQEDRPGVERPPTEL
Chain of PDE1A (P54750 whole entry): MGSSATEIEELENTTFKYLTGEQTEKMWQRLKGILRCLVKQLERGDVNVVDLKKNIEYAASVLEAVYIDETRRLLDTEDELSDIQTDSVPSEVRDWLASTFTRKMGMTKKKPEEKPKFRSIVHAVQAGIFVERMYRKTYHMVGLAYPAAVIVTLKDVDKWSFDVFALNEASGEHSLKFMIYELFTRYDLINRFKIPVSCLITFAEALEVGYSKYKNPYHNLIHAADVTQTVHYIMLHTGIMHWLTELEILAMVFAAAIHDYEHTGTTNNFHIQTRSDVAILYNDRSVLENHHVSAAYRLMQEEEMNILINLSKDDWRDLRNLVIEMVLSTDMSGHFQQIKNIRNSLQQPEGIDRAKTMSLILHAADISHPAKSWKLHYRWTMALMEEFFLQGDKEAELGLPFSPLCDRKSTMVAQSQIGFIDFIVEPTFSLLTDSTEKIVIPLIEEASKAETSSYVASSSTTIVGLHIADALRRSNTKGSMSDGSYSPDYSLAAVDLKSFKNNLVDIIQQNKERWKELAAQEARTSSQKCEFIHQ
Chain of PDE9A (O76083 whole entry): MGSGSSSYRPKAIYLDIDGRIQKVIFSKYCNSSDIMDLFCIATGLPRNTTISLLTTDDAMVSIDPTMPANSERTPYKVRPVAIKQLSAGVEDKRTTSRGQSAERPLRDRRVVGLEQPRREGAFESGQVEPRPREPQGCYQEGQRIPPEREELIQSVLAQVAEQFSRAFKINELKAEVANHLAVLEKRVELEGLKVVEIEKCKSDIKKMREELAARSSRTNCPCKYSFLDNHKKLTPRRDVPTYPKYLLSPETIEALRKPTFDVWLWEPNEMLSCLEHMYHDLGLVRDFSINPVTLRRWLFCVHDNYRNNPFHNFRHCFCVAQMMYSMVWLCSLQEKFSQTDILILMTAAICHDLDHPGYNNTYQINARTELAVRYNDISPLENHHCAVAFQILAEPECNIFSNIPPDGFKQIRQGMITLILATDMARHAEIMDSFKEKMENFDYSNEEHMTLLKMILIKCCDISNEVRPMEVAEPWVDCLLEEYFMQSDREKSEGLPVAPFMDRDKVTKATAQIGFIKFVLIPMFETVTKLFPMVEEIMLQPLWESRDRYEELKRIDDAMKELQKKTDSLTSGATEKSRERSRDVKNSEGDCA

Nc1nc2c(nc(Br)n2[C@@H]2O[C@@H]3COP(=O)(O)O[C@H]3[C@H]2O)c(=O)[nH]1 [8-bromo-cGMP]
effect on β-catenin levels [1]: suppress β-catenin levels

CC1=C(CCNCc2ccccc2)c2cc(F)ccc2/C1=C\c1ccc([S+](C)[O-])cc1 (stereo not drawn) [SBA, (Z)-N-benzyl-2-(5-fluoro-2-methyl-1-(4-(methylsulfinyl)benzylidene)-1H-inden-3-yl)ethanamine]
IC50 [2]: 3 to 5 µM | IC50 (purified ovine COX-1): > 200 µM | IC50 (purified ovine COX-2): > 200 µM | suppression of PGE2 production ([3]; LPS 10 μg/mL, 24 hours treatment): ineffective | inhibition at 50 µM [4]: 86% | apoptotic (TUNEL-positive) cells ([5]; 50 μmol/L): 75% | IC50 [6]: 8 µM | IC50 [7]: > 200 µM | IC50 (PDE1A): > 100 µM | IC50 (PDE1A; read-out: cAMP IC50, PDE 1A, cAMP substrate): > 100 µM | IC50 (PDE1B): > 100 µM | IC50 (PDE1B; read-out: cAMP IC50, PDE 1B, cAMP substrate): > 100 µM | IC50 (PDE1C): > 100 µM | IC50 (PDE1C; read-out: cAMP IC50, PDE 1C, cAMP substrate): > 100 µM | IC50 (PDE2A): > 100 µM | IC50 (PDE2A; read-out: cAMP IC50, PDE 2A, cAMP substrate): > 100 µM | IC50 (PDE3A): > 100 µM | IC50 (PDE3A; read-out: cAMP IC50, PDE 3A, cAMP substrate): > 100 µM | IC50 (PDE3B): > 100 µM | IC50 (PDE3B; read-out: cAMP IC50, PDE 3B, cAMP substrate): > 100 µM | IC50 (PDE4B): 75 µM | IC50 [8]: 9 µM | IC50 (PDE6C): > 100 µM | IC50 (PDE7A): > 100 µM | IC50 (PDE8A): > 100 µM | IC50 (PDE9A): > 100 µM | IC50 (PDE11A): > 100 µM | IC50 (PDE11A; read-out: cAMP IC50, PDE 11A, cAMP substrate): > 100 µM | IC50 [9]: 5 µM | IC50 (HT-29 colon tumor cells): 5 µM | fold higher IC50 in FHC than in colon tumor cell lines ([10]; FHC vs HT-29 and HCT 116): > 6 fold | IC50 ([10]; Homo sapiens, read-out: growth inhibition IC50): 33 µM | effect on intracellular cGMP (luminescence) [11]: rapid and sustained increase in luminescence | time to increased phospho-VASP levels [12]: ≤ 1 h | time to reduced nuclear levels of β-catenin [13]: ≤ 1 h | expression of survivin (survivin in HT-29 cells): decreased | levels of cleaved caspase-3 [14]: increased | β-catenin–mediated Tcf transcriptional activity [15]: significant decrease

CCCc1nn(C)c2c(=O)[nH]c(-c3cc(S(=O)(=O)N4CCN(C)CC4)ccc3OCC)nc12 [sildenafil]
tumor cell growth inhibitory activity (tumor cell growth): completely inactive

CSc1ccc(/C=C2/C(C)=C(CC(=O)O)c3cc(F)ccc32)cc1 [sulindac sulfide, Sulindac sulfide, reference compound]
IC50 [2]: 90 to 120 µM | IC50 (purified ovine COX-1; read-out: COX-1 inhibition IC50, purified ovine COX-1): 2 µM | IC50 ([3]; Homo sapiens, U-937, 24 h, read-out: suppression of PGE2 production IC50): 0.7 µM | apoptotic (TUNEL-positive) cells ([5]; 100 μmol/L): 12% | IC50 [6]: 49 µM | IC50 [7]: 133 µM

CN1CC(=O)N2[C@H](c3ccc4c(c3)OCO4)c3[nH]c4ccccc4c3C[C@@H]2C1=O [tadalafil]
concentrations required to inhibit tumor cell growth (tumor cell growth): micromolar levels | concentrations required to inhibit PDE5 in cell-free assays (PDE5): nanomolar levels
